This is a sample that favours compounds with a hit; in the whole collection about 2.2% have one here.
NS3 helicase inh = blocks Hepatitis C virus NS3 helicase unwinding; 290,000 tested, 0.56% active; AID 1800; NS3 helicase DNA unwinding, Cy5 molecular beacon fluorescence; inhibition, % at 10.9 µM;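 active = inhibition above the mean of all tested compounds plus 3 SD, set per campaign, cut at about 35% in these data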;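 note: 0% = DMSO wells and 100% = thioflavine S control wells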
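assay system = NS3 helicase fragment of HCV | buffer or medium = MOPS pH 6.5, MgCl2, DTT, Tween20, BSA | timing = 60 min unwinding reaction at 25 °C after ATP addition | signal = Cy5 beacon fluorescence read at start and 1 h | read-out basis = % inhibition of unwinding | control set = low DMSO, high thioflavine S at 110 µM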
GRK2 aptamer HTS = inhibitors of human GRK2 displacing RNA aptamer; bead flow cytometry, FAM-aptamer displacement from GRK2; P25098; AID 488847; inhibition of aptamer binding, % at 10 µM; 330,000 tested, 0.59% active;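 active = inhibition of aptamer binding above 40%, roughly 3 SD of noise, on plates passing a quality check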;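 note: median bead fluorescence of bound FAM aptamer so fluorescent compounds give negative values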
Target sequence (P25098 whole entry, looked up): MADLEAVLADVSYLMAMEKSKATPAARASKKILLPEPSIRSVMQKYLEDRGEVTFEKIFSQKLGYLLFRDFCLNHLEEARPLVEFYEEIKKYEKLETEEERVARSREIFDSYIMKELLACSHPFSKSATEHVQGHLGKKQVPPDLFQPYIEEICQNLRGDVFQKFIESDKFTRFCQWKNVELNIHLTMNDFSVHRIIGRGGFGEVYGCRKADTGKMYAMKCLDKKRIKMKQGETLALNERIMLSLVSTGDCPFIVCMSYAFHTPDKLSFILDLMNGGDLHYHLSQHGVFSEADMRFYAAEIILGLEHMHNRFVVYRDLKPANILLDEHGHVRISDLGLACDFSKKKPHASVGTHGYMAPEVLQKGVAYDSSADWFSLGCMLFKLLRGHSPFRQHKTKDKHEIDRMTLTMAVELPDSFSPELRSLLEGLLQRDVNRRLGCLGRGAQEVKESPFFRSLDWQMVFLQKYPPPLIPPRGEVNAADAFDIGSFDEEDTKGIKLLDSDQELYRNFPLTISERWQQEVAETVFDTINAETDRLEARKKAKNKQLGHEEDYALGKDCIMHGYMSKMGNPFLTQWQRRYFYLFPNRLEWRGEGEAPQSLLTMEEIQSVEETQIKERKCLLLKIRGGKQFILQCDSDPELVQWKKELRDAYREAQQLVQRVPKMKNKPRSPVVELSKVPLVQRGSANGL
DAGLB inh = diacylglycerol lipase beta (human) inhibition; inhibition, % at 5.17 µM; HEK293T DAGLB membrane lysate, EnzChek fluorogenic substrate; 340,000 tested, 0.059% active; in the data active = inhibition above about 34%;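 note: 0% = enzyme with vehicle and 100% = wells lacking enzyme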
DNA FID counter = displaces DNA intercalator in HCV helicase counter-screen. DNA fluorescent intercalator displacement, fluorescence. inhibition, % at 7.9 µM. 290,000 tested, 0.17% active; in the data active = inhibition above about 37%;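 note: 0% = vehicle and 100% = reference compound; higher means more ethidium bromide displaced from hairpin DNA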
core dimer inh = HCV core protein dimerization inhibition | 300,000 tested, 0.33% active | inhibition, % at 5 µM | TR-FRET GST/Flag-core106 dimerization, 1536-well;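 active = inhibition above the mean of all tested compounds plus 3 SD, set per screening campaign, cut at about 45% in these data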
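Assay system: GST-tagged and Flag-tagged HCV core protein residues 1-106 / Times: compound-protein-antibody incubation 4 h at 22.5 °C / Signal: time-resolved FRET, ex 340 nm, em 617 and 671 nm / Evaluation: % inhibition based on acceptor/donor emission ratio / Benchmarks: wells lacking GST-core106 and wells with excess unlabelled core106 / Repeats: singlicate, one well per compound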
GPR7 antagonist = blocks human GPR7 receptor signaling; P48145; GPR7-expressing cells, fluorescence antagonist assay; inhibition, % at 4.4 µM; 290,000 tested, 1.1% active; AID 1861; in the data active = inhibition above about 16%, passing the limit was not always enough;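 note: cells stimulated with the agonist NPW; 0% = agonist with vehicle and 100% = vehicle without agonist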
GRK2 CP1 = confirmation of human GRK2 inhibitors displacing RNA aptamer | bead-bound GRK2, FAM-aptamer displacement, flow cytometry | aptamer displacement, % at 10 µM | shares compounds with GRK2 aptamer HTS | 2,000 tested, 4% active | AID 504451;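 active = aptamer displacement above 40%, near three times the noise of non-fluorescent compounds, on plates passing quality checks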;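 note: negative values mostly reflect intrinsic compound fluorescence rather than true enhancement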
FAM quench CP1 = counter-screen for GRK2 aptamer inhibitors: fluorescent aptamer quenchers | shares compounds with GRK2 aptamer HTS | Carboxyfluorescein RNA aptamer on beads, flow cytometry quenching; stronger effect = lower value | fluorescence response (% of DMSO), % at 10 µM | 2,000 tested, under 10 active;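 active = compounds that quench the bead-bound fluorescent RNA probe, cutting fluorescence to under half of the solvent control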;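 note: counterscreen run without GRK2 so only probe quenching by compound is measured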
* hit, by the source's call; · = no result given.

SMILES	NS3 helicase inh	GRK2 aptamer HTS	DAGLB inh	DNA FID counter	core dimer inh	GPR7 antagonist	GRK2 CP1	FAM quench CP1
Cc1ccc(C(=O)Nc2cccc(C(F)(F)F)c2)cc1NC(=O)c1c[nH]c2cc(C(F)(F)F)ccc2c1=O	·	0.0	-1.4	·	·	·	-14.1	97.4
O=C(O)c1cccc2c1Cc1cc(Cl)ccc1-2	·	·	3.6	·	·	·	·	·
Cn1c(CCNC(=O)c2ccccc2)nc2ccccc21	2.4	1.0	0.6	0.1	-1.2	-5.7	·	·
COc1ccc(C2C(C#N)=C(N)OC(C(C)(C)C)=C2C#N)cc1OC (centres undefined)	8.5	4.0	0.1	-2.5	0.4	-1.4	·	·
CN(C)S(=O)(=O)n1cnc(C(CCO)c2ncn(S(=O)(=O)N(C)C)c2CCCO)c1 (centres undefined)	·	40.0	-1.6	·	·	·	3.2	21.6*
CCOc1ccc(NC(=O)CN(C)C(=O)COc2cccc3c2OC(C)(C)C3)cc1OCC	·	98.0*	-6.2	·	·	·	0.3	96.1
O=C(COC(=O)c1cc(=O)[nH]c2ccccc12)NC(=O)c1ccccc1	·	68.0*	3.4	·	0.0	·	-2.9	109.6
O=C(Nc1cccc(S(=O)(=O)N2CCCCC2)c1)c1ccc(S(=O)(=O)C(F)F)cc1	-16.9	0.0	-3.3	-11.1	2.4	-5.2	·	·
O=C(COC(=O)CNC(=O)c1ccccc1)Nc1nnc(-c2ccccc2)o1	·	0.0	5.4	·	-2.5	·	-1.1	96.3
Cc1ccccc1-c1nc(CS(=O)(=O)CC(=O)N2CCN(C)CC2)c(C)o1	-1.9	0.0	3.8	5.1	10.4	-2.7	·	·
Cn1c(=O)n(CCc2ccccc2)c(=O)c2c1ncn2Cc1ccccc1	-2.6	74.0*	-0.9	-25.7	-3.0	-7.9	-2.0	100.1
CC(=O)Nc1ccc(OCC(=O)NCc2ccccc2)cc1	6.2	100.0*	-0.1	-3.6	-10.3	-7.7	-0.3	91.2
CCOc1cc(/C=C2\SC(=NC)N(C)C2=O)c(Br)cc1OC(C)=O	1.5	74.0*	-2.8	-10.8	-11.8	-14.3	-0.2	92.2
CCN(CC(=O)Nc1cc(Cl)ccc1C)C(=O)C1CCN(c2ncnc3sc(C)c(C)c23)CC1	·	·	-3.0	·	·	·	·	·
COCCCN(C(=O)C(C)Oc1ccc(Br)cc1)c1c(N)n(Cc2ccccc2)c(=O)[nH]c1=O (centres undefined)	·	0.0	2.0	·	-5.5	·	·	·
CC(=O)Nc1ccc2c(c1)nc(CCNC(=O)c1ccccc1)n2C	5.9	57.0*	0.7	-2.3	-0.3	-3.8	-0.7	98.9
CCCCNC(=O)c1ccccc1SCC(=O)NC1CCCCCCC1	·	61.0*	-3.2	·	·	·	-17.9	96.4
Cc1cccc(NC(=O)CCc2ccccc2)c1C	1.4	85.0*	-0.1	-1.8	6.6	-11.0	-4.5	98.4
c1ccc(Cn2ncc3ccccc32)cc1	2.4	26.0	-1.4	0.8	0.6	16.8	1.5	98.2
Cc1ccc2c(c1)n([O-])c1c([n+]2=O)CCCC1	1.1	52.0*	-1.2	-0.8	-4.8	-14.3	-5.0	103.0
COc1cc(C(C(=O)NC2CCCC2)N(C(=O)c2snc(C(N)=O)c2N)c2ccccc2)cc(OC)c1OC (centres undefined)	-14.1	1.0	-1.0	-31.9	-2.3	-2.1	·	·
COc1ccc(CSc2nnnn2C)cc1[N+](=O)[O-]	-1.9	0.0	2.7	0.6	5.5	-0.5	·	·
Cc1ccc2oc(=O)c3cnn(CC(=O)NCCc4ccsc4)c3c2c1	-1.8	61.0*	-2.4	-3.5	14.5	-2.2	4.9	102.5
CN(C)S(=O)(=O)c1cccc(NC(=O)c2cccc(N3C(=O)CCC3=O)c2)c1	·	·	-0.7	·	·	·	·	·
Cc1cc(C)n2nc(SCC(=O)c3c(N)n(CC(C)C)c(=O)n(C)c3=O)nc2n1	6.2	72.0*	2.3	-11.3	-1.3	-13.9	-3.1	101.4
SMILES	NS3 helicase inh	GRK2 aptamer HTS	DAGLB inh	DNA FID counter	core dimer inh	GPR7 antagonist	GRK2 CP1	FAM quench CP1
CC(C)N=C(N)N=C(N)Nc1ccc(Cl)cc1	·	0.0	3.4	·	-13.1	·	·	·
CCCNC(=O)NC(=O)CSc1nnc(-c2ccncc2)n1CC	0.1	61.0*	-1.7	-8.0	3.9	-7.0	-1.6	100.5
Cn1c(CNC(=O)c2ccc(Cl)cc2)nnc1SCC(=O)NC1CCCC1	2.1	0.0	1.1	-11.8	2.1	-7.3	·	·
O=C(Nc1cccc(NC(=O)c2ccc(-c3ccc(Br)cc3)o2)c1)c1ccccc1	3.1	90.0*	-4.2	2.2	32.5	6.7	-0.6	93.5
CC(=O)c1cccc(NC(=S)N2CCN(c3ccccn3)CC2)c1	-9.0	7.0	-0.1	-19.4	5.3	-2.3	·	·
CCCCn1c(N)c(N(CCOC)C(=O)C2CCN(S(=O)(=O)c3ccccc3)CC2)c(=O)[nH]c1=O	·	0.0	3.2	·	-2.7	·	·	·
CCOc1cc(NC(=O)C2CC2)c(OCC)cc1NC(=O)c1cccc(F)c1	-11.1	1.0	-1.3	-8.8	-11.2	-5.0	·	·
CN(C(=O)CSC(=O)c1ccccc1)c1ccccc1	-0.7	3.0	-1.2	-27.1	-0.9	3.0	·	·
COC(=O)CCC(=O)Nc1ccc(S(=O)(=O)Nc2cc(OC)nc(OC)n2)cc1	28.9	38.0	-4.4	-23.3	-19.5	-14.8	2.5	98.2
Cc1cnnn1-c1ccc(C(=O)CCl)cc1	3.1	56.0*	-3.2	-1.8	0.6	2.3	-52.4	97.8
CC(C)NC(=O)COC(=O)c1cc(=O)[nH]c2ccccc12	5.5	0.0	-3.8	-4.3	-3.9	-6.3	·	·
CC1CNC(=S)N(c2ccccc2)C1=O (centres undefined)	·	·	-2.3	·	·	·	·	·
COCCNC(=O)c1ccccc1N(Cc1ccccc1)S(=O)(=O)c1ccc(C)cc1	-11.3	15.0	-1.3	-45.1	-6.5	-5.5	-1.4	98.7
CCOc1ccc(NC(=O)CSc2ncc(-c3ccc(F)cc3)n2Cc2ccco2)cc1	-9.1	0.0	-5.7	-20.2	4.9	6.3	·	·
Cc1cccc2cc(C#N)c(SCC(=O)N3CC(=O)Nc4ccccc43)nc12	-2.2	57.0*	4.7	-8.8	23.4	1.6	1.3	100.1
CCc1c(C)[nH]c(C(=O)OCc2ccccc2)c1C	-6.9	·	-5.7	-12.5	·	3.4	·	·
CC1(C)C(=O)Nc2ccccc2N1C(=O)COc1cc(Cl)ccc1Cl	·	0.0	2.1	·	·	·	·	·
O=C(NCCCn1cccn1)c1cc(COc2ccccc2)on1	·	·	-3.4	·	·	·	·	·
COc1ccc(OC)c(NC(=O)COC(=O)c2c3c(nc4ccccc24)CCCC3)c1	-8.7	73.0*	-13.4	-26.2	7.5	-6.6	2.1	97.4
CCC(=O)NCCc1nc2cc(NC(=O)Nc3ccccc3)ccc2n1C	-5.8	6.0	-1.1	-2.5	6.2	-8.7	-10.0	95.9

From PubChem BioAssay
